Experimental data reported in ChEMBL document CHEMBL1138797, “6-azapyrimidine-2'-deoxy-4'-thionucleosides: antiviral agents against TK+ and TK- HSV and VZV strains” (J Med Chem, 2004).
pEC50: −log10 of the molar value. ≈ marks a conversion by molar mass, not a printed value.

Tests used:
[1] = Minimum cytotoxic concentration that causes microscopically detectable alteration of cell morphology in HEL cell culture; format: cell-based; settings: human, HEL cells
[2] = test system: HEL; test: Effective concentration required to reduce TK+ (thymidine kinase presence) VZV strain YS virus plaque formation by 50% in HEL cell culture; format: functional, cell-based, Human alphaherpesvirus 3; settings: Homo sapiens
[3] = Cytotoxic concentration required to reduce HEL cell growth by 50%; format: cell-based; settings: human, HEL cells
[4] = test system: E6SM; test: Effective concentration required to reduce vaccinia virus plaque formation by 50% in E6SM Cell Culture; format: functional, cell-based; settings: Homo sapiens
Summary of the method: (§1)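 Confluent E6SM cell cultures in microtiter trays were infected with 20 PFU for a 1 h adsorption period, then washed free of residual virus and incubated with serial compound dilutions (400, 200, 100, ... μg/mL). Plaque formation was read when cytopathicity was complete in virus controls. […] The TK-deficient HSV-1 line refers to HSV-1/TK⁻ ACVʳ.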

[5] = test system: HEL; test: Effective concentration required to reduce […] (thymidine kinase deficient) VZV strain 07/1 virus plaque formation by 50% in HEL cell culture; format: functional, cell-based, Human alphaherpesvirus 3; settings: Homo sapiens
[6] = test system: E6SM; test: Effective concentration required to reduce HSV-2 strain G virus plaque formation by 50% in E6SM Cell Culture; format: functional, cell-based; settings: Homo sapiens; summary of the method: as §1
[7] = test system: HEL; test: Effective concentration required to reduce […] (thymidine kinase deficient) VZV strain YS/R virus plaque formation by 50% in HEL cell culture; format: functional, cell-based, Human alphaherpesvirus 3; settings: Homo sapiens
[8] = test system: E6SM; test: Effective concentration required to reduce HSV-1 strain KOS ACV virus plaque formation by 50% in E6SM Cell Culture; format: functional, cell-based; settings: Homo sapiens; summary of the method: as §1
[9] = test system: HEL; test: Effective concentration required to reduce TK+ (thymidine kinase presence) VZV strain OKA virus plaque formation by 50% in HEL cell culture; format: functional, cell-based, Human alphaherpesvirus 3; settings: Homo sapiens
[10] = test system: HEL; test: Effective concentration required to reduce CMV AD169 strain virus plaque formation by 50% in HEL cell culture; format: functional, cell-based, Cytomegalovirus; settings: Homo sapiens
Summary of the method: (§2)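 Plaque-reduction assay in confluent HEL cell cultures. After 1 h adsorption of a 20 PFU virus input, residual virus was removed and cells were incubated with graded compound concentrations. Plaques were scored once cytopathicity was complete in untreated infected controls. […] The TK-deficient VZV line refers to strain YS/R.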

[11] = test system: HEL; test: Effective concentration required to reduce CMV davis strain virus plaque formation by 50% in HEL cell culture; format: functional, cell-based, Cytomegalovirus; settings: Homo sapiens; summary of the method: as §2
[12] = test system: E6SM; test: Minimum cytotoxic concentration that caused a microscopically detectable alteration of cell morphology in E6SM Cell Culture; format: functional; settings: Homo sapiens
[13] = test system: E6SM; test: Effective concentration required to reduce HSV-1 strain KOS virus plaque formation by 50% in E6SM Cell Culture; format: functional, cell-based; settings: Homo sapiens; summary of the method: as §1
[14] = test system: HEL; test: Effective concentration required to reduce […] (thymidine kinase deficient) VZV strain YS/R virus plaque formation by 50% in HEL cell culture; No complete inhibition; format: functional, cell-based, Human alphaherpesvirus 3; settings: Homo sapiens; summary of the method: as §2

Row | SMILES | MCC [1] [µM] | pEC50 [2] | CC50 [3] [µM] | EC50 [4] [µg/mL] | pEC50 [5] | EC50 [6] [µg/mL] | pEC50 [7] | EC50 [8] [µg/mL] | pEC50 [9] | pEC50 [10] | pEC50 [11] | MCC [12] [µg/mL] | EC50 [13] [µg/mL] | pEC50 [14]
1 | CCCc1nn([C@H]2C[C@H](O)[C@@H](CO)S2)c(=O)[nH]c1=O | > 40 | < 4.40 | > 40 | > 200 | < 4.40 | > 200 | < 4.40 | 120 (≈ 418 µM) | < 4.40 | < 4.40 | < 4.40 | > 200 | > 200 | –
2 | Cc1nn([C@H]2C[C@H](O)[C@@H](CO)S2)c(=O)[nH]c1=S | > 40 | < 4.40 | > 40 | 120 (≈ 436 µM) | < 4.40 | 120 (≈ 436 µM) | < 4.40 | 120 (≈ 436 µM) | < 4.40 | < 4.40 | < 4.40 | > 200 | 120 (≈ 436 µM) | –
3 | CCc1nn([C@H]2C[C@H](O)[C@@H](CO)S2)c(=O)nc1O | > 40 | < 4.40 | – | > 200 | < 4.40 | > 200 | < 4.40 | > 200 | < 4.40 | < 4.40 | < 4.40 | > 200 | 120 (≈ 439 µM) | –
4 | O=c1[nH]c(=O)n([C@H]2C[C@H](O)[C@@H](CO)O2)cc1/C=C/Br [BRIVUDINE] | – | 8.52 | – | > 400 | 4.54 | 80 (≈ 240 µM) | 4.25 | 16 (≈ 48 µM) | 8.52 | < 3.82 | < 3.40 | > 400 | 0.01 (≈ 0.03 µM) | –
5 | Cc1nn([C@H]2C[C@H](O)[C@@H](CO)S2)c(=O)nc1O | > 200 | 5.39 | 166 | 2.2 (≈ 8.48 µM) | 4.85 | 3.2 (≈ 12.3 µM) | – | 18 (≈ 69.4 µM) | 5.60 | < 3.70 | < 3.70 | > 200 | 1.3 (≈ 5.01 µM) | ≤ 5.30
6 | CC(=O)OC[C@H]1S[C@@H](n2nc(C)c(=S)[nH]c2=O)C[C@@H]1OC(C)=O | > 40 | < 4.40 | > 40 | > 8 | < 4.40 | > 8 | < 4.40 | > 8 | < 4.40 | < 4.40 | < 4.40 | ≥ 40 | > 8 | –
7 | Cc1nn([C@H]2C[C@H](O)[C@@H](CO)S2)c(=O)nc1N | > 40 | < 4.40 | > 40 | 24 (≈ 92.9 µM) | < 4.40 | 24 (≈ 92.9 µM) | < 4.40 | 120 (≈ 465 µM) | < 4.40 | < 4.40 | < 4.40 | > 200 | 24 (≈ 92.9 µM) | –
8 | Nc1nc2c(ncn2COCCO)c(=O)[nH]1 [ACYCLOVIR] | – | – | – | 0.38 (≈ 1.69 µM) | – | 0.07 (≈ 0.311 µM) | – | 48 (≈ 213 µM) | – | < 3.70 | < 3.40 | > 400 | 0.07 (≈ 0.311 µM) | –
9 | Nc1nc2c(ncn2COC(CO)CO)c(=O)[nH]1 [GANCICLOVIR] | > 150 | – | > 150 | > 100 | – | 0.003 (≈ 0.0118 µM) | – | 2.4 (≈ 9.4 µM) | – | 6.30 | 5.82 | > 100 | 0.004 (≈ 0.0157 µM) | –
